The text below walks through data of ChEMBL document CHEMBL4400543, “Identification and Characterization of AES-135, a Hydroxamic Acid-Based HDAC Inhibitor That Prolongs Survival in an Orthotopic Mouse Model of Pancreatic Cancer” (J Med Chem, 2019).

Broadly, the inhibition is the change of the read-out against control, counted positive when it falls. As usually defined, the IC50 is the midpoint of a concentration-inhibition curve. The term logD denotes lipophilicity at a set pH, counting ionised and neutral species. A higher logD goes with higher lipophilicity.

Data set [1] addresses Signal transducer and activator of transcription 3 (Homo sapiens) (UniProt P40763). The data set can be described thus: Inhibition of STAT3 phosphorylation at S727 residue in human BTSC 147EF cells at 2 uM after 3 to 24 hrs by Western blot method. Type of data set: cell-based. In short, it runs like this:
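BTSCs dissociated to single cells and treated with drug or DMSO. Lysed in RIPA buffer with protease inhibitors. 20 μg lysate run on SDS-PAGE and transferred to nitrocellulose. Blocked in 5% milk, primary antibody overnight at 4 °C, then HRP secondary for 1 h.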
(Immunoblotting shows a protein as a band on a membrane.)

Data set [2] can be described thus: Drug uptake in NSG mouse serum at 10 mg/kg, ip administered daily for 5 days by HPLC-MS/MS analysis. Type of data set: ADME, organism-based. The following applies: read-out: Drug uptake. In outline: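 NSG mice dosed IP once daily for 5 days at 10 or 40 mg/kg, n = 6. Blood collected 5 h after the final injection for serum drug concentration, reported ± SD.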

The test system of data set [3] is Pa03C. The data set can be described thus: Cytotoxicity against human Pa03C cells assessed as reduction in tumor spheroid area after 72 hrs by Alamar Blue assay. Type of data set: functional, cell-based. In outline:
(§1)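 3D spheroids of patient-derived PDAC cells (tomato red) alone or with CAF19 cells, plus CAF cultures. Imaging read-outs: area is the μ2 of objects above a tomato red intensity threshold; intensity is summed red or green pixel fluorescence after background removal. n = 3–5.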

A short description of data set [4]: Cytotoxicity against human MRC9 cells at 50 uM after 72 hrs by CellTiter-Blue assay. Type of data set: cell-based. In outline: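 Cells in 10% FBS medium, 10 000 cells/well, treated 24 h after plating. Twofold dilution series from a 50.0 μM top dose to 0.097656 μM, in triplicate, 0.5% DMSO vehicle. 72 h at 37 °C, 5% CO2. CellTiter-Blue for 1–4 h, fluorescence 560/590 nm. IC50 by nonlinear regression.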
A general note: Alamar Blue is a resazurin reagent that responds to reducing activity.

In data set [5] the target is Histone deacetylase 8 (Homo sapiens) (UniProt Q9BY41). The data set can be described thus: Inhibition of recombinant human HDAC8 expressed in SF9 baculoviral system at 10 uM using FAM-labeled acetylated peptide as substrate by EMSA relative to control. In outline:
(§2)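 Single-point screen at 10 μM compound, using full-length recombinant human enzyme expressed in Sf9 cells. Buffer was HEPES pH 7.5 with KCl, BSA and Triton X-100, and 1% DMSO. Final enzyme was 0.5 nM for HDAC3, 60 nM for HDAC6 and 5.0 nM for HDAC8, with 1 μM FAM-acetylated peptide. Percent inhibition was derived from the product sum ratio relative to DMSO-only (0%) and no-enzyme (100%) controls.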
(In EMSA bound probe runs differently from free probe, usually more slowly.)

Data set [6] deals with Panc1005. The data set can be described thus: Cytotoxicity against human Panc 10.05 monolayer cells assessed as reduction in tumor spheroid intensity after 72 hrs by Alamar Blue assay. Type of data set: functional, cell-based. The settings on record: Panc1005, 72 h. In outline: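 Monolayer proliferation of STR-authenticated, mycoplasma-checked patient-derived PDAC lines and mouse KPC cells. Plated at 2000 cells/well, treated 72 h, read by alamarBlue. At least triplicate, n = 3–5.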

The next data set concerns the target T1, Histone deacetylase 8 (Homo sapiens, UniProt Q9BY41).
T1 sequence (Q9BY41 whole entry): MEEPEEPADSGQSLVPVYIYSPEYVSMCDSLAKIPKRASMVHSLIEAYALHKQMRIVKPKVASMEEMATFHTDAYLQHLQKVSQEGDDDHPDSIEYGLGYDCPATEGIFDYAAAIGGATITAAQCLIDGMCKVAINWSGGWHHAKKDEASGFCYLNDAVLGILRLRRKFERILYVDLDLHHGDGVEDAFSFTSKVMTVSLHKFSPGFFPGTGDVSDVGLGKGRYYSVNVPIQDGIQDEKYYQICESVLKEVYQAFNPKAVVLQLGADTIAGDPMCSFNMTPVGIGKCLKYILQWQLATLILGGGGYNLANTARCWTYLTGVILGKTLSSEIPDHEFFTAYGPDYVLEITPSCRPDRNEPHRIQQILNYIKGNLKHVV
The data set can be described thus: Inhibition of recombinant human HDAC8 expressed in SF9 baculoviral system using FAM-labeled acetylated peptide as substrate by EMSA. In short, it runs like this:
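Full-length recombinant human enzyme from an Sf9 baculovirus system, in 100 mM HEPES pH 7.5 with 25 mM KCl, 0.1% BSA, 0.01% Triton X-100 and 1% DMSO. Final enzyme was 0.5 nM for HDAC3, 60 nM for HDAC6 and 5.0 nM for HDAC8. FAM-acetylated peptide was 1 μM. The read-out was product/(substrate+product) by microfluidic mobility shift, with inhibition set against DMSO and no-enzyme controls (quadruplicate). Compounds were tested at 12 threefold-spaced concentrations, and IC50 came from a four-parameter sigmoid fit.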

Data set [7] is described as follows: Drug uptake in NSG mouse serum at 20 mg/kg, ip administered as single dose and measured at 1 hr by HPLC-MS/MS analysis. Type of data set: ADME, organism-based. The following applies: read-out: Drug uptake. In short, it runs like this:
(§3)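 NSG mice given a single 20 mg/kg IP dose in Cremophor EL/EtOH (1:1, 4% final volume)/sterile saline. Tail-vein blood at 0.5, 1, 2, 4, 8 and 24 h, n = 2. Drug quantified in serum/plasma. Half-life and clearance calculated assuming 100% bioavailability.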

Data set [8] can be described thus: Drug uptake in NSG mouse serum at 20 mg/kg, ip administered as single dose and measured at 24 hrs by HPLC-MS/MS analysis. Type of data set: ADME, organism-based. The following applies: read-out: Drug uptake. In outline:
as §3

The nature of data set [9]: Drug uptake in NSG mouse serum at 20 mg/kg, ip administered as single dose and measured at 0.5 hrs by HPLC-MS/MS analysis. Type of data set: ADME, organism-based. The settings on record: read-out: Drug uptake. In short, it runs like this:
as §3

The test system of data set [10] is Pa03C. The data set can be described thus: Cytotoxicity against human Pa03C cells assessed as reduction in tumor spheroid intensity after 72 hrs by Alamar Blue assay. Type of data set: functional, cell-based. In outline:
as §1

Data set [11] is described as follows: Toxicity in NSG mouse assessed as body weight loss at 60 mg/kg, ip administered daily for 4 to 5 days. Type of data set: organism-based. The following applies: in vivo. In outline: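 NSG mice were dosed IP daily across a range of doses for 4–5 days (n = 6). Animals were weighed before and after dosing, and toxicity was scored as percentage body-weight loss.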

In data set [12] the target is Histone deacetylase 4 (Homo sapiens) (UniProt P56524). The experiment in a line: Inhibition of recombinant human HDAC4 expressed in SF9 baculoviral system at 10 uM using FAM-labeled acetylated peptide as substrate by EMSA relative to control.
Chain of Histone deacetylase 4 (Homo sapiens) (P56524 whole entry): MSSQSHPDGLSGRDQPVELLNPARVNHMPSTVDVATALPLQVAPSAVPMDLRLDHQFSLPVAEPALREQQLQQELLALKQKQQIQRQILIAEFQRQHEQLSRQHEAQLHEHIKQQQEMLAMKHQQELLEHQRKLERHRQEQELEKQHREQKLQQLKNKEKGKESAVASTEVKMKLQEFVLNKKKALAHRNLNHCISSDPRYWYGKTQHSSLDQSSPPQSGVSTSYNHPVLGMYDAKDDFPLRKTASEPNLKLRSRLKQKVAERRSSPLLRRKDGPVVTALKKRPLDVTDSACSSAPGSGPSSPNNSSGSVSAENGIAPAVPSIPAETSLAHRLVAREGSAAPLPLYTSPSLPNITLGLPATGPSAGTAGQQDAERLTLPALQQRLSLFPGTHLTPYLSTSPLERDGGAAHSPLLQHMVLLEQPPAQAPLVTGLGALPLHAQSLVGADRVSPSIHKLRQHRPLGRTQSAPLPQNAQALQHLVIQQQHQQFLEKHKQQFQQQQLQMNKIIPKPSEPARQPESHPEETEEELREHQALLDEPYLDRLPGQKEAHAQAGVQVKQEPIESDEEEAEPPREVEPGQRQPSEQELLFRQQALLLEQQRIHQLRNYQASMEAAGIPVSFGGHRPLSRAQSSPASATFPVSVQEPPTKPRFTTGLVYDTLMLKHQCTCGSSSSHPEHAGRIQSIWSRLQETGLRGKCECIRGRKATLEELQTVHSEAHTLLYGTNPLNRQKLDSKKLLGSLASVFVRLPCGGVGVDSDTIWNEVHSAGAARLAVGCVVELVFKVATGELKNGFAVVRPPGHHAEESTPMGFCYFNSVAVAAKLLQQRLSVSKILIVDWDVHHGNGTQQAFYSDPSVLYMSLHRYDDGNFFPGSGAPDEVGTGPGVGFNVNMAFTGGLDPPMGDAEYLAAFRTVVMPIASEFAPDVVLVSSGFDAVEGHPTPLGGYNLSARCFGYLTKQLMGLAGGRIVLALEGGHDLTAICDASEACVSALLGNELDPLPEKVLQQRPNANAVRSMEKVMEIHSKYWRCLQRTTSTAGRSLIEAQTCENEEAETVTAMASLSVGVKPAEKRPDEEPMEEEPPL
Data set [13] has as its target Histone deacetylase 1 (Homo sapiens) (UniProt Q13547). The experiment in a line: Inhibition of recombinant human HDAC1 expressed in SF9 baculoviral system at 10 uM using FAM-labeled acetylated peptide as substrate by EMSA relative to control. In short, it runs like this: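 Full-length recombinant human HDACs from an Sf9 baculovirus system. Single-point screen at 10 μM by microfluidic mobility-shift assay with FAM-labeled acetylated peptide substrate. Buffer: 100 mM HEPES pH 7.5, 25 mM KCl, 0.1% BSA, 0.01% Triton X-100, 1% DMSO. % inhibition from product/(substrate + product) against no-inhibitor and no-enzyme controls.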

Data set [14] in a line: Lipophilicity, log D of the compound at pH 7.4 by LC-ESI MS analysis. Type of data set: physicochemical. The following applies: buffer. In short, it runs like this:
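Partitioning measured in a 1-octanol/phosphate-buffered saline system at pH 7.4.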

Data set [15] can be described thus: Drug uptake in NSG mouse serum at 20 mg/kg, ip administered as single dose and measured at 2 hrs by HPLC-MS/MS analysis. The following applies: read-out: Drug uptake. Type of data set: ADME, organism-based. In outline: as §3
For data set [16], the system named is Panc1005. The experiment in a line: Cytotoxicity against human Panc 10.05 cells assessed as reduction in tumor spheroid intensity after 72 hrs by Alamar Blue assay. Type of data set: functional, cell-based. The following applies: Panc1005, 72 h. In short, it runs like this:
as §1

Data set [17] addresses Protein deacetylase HDAC6 (Homo sapiens) (UniProt Q9UBN7). The experiment in a line: Inhibition of recombinant human HDAC6 expressed in SF9 baculoviral system at 10 uM using FAM-labeled acetylated peptide as substrate by EMSA relative to control. In short, it runs like this:
as §2

Calls of active or inactive are those of the source.

Chain of Signal transducer and activator of transcription 3 (Homo sapiens) (P40763 whole entry): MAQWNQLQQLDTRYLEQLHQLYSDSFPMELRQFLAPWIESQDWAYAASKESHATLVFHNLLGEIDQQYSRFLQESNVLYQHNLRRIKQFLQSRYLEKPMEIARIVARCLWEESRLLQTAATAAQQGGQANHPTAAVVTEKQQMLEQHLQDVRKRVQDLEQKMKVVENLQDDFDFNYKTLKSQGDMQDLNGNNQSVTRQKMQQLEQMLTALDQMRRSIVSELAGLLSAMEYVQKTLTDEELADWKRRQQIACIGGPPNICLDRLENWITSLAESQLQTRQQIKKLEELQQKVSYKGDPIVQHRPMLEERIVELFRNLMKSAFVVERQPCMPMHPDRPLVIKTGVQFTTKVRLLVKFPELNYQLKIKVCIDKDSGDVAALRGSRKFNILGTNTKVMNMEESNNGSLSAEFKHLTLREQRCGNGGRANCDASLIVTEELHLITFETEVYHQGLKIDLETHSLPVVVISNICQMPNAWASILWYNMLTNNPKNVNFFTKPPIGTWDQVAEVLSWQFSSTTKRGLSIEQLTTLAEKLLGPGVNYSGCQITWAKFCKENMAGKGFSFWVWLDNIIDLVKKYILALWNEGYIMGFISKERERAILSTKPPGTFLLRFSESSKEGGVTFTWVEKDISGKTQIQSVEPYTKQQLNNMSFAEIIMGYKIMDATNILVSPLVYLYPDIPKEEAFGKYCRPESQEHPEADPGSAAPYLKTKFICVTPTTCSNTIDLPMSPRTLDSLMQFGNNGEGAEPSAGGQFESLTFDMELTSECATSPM
Chain of Protein deacetylase HDAC6 (Homo sapiens) (Q9UBN7 whole entry): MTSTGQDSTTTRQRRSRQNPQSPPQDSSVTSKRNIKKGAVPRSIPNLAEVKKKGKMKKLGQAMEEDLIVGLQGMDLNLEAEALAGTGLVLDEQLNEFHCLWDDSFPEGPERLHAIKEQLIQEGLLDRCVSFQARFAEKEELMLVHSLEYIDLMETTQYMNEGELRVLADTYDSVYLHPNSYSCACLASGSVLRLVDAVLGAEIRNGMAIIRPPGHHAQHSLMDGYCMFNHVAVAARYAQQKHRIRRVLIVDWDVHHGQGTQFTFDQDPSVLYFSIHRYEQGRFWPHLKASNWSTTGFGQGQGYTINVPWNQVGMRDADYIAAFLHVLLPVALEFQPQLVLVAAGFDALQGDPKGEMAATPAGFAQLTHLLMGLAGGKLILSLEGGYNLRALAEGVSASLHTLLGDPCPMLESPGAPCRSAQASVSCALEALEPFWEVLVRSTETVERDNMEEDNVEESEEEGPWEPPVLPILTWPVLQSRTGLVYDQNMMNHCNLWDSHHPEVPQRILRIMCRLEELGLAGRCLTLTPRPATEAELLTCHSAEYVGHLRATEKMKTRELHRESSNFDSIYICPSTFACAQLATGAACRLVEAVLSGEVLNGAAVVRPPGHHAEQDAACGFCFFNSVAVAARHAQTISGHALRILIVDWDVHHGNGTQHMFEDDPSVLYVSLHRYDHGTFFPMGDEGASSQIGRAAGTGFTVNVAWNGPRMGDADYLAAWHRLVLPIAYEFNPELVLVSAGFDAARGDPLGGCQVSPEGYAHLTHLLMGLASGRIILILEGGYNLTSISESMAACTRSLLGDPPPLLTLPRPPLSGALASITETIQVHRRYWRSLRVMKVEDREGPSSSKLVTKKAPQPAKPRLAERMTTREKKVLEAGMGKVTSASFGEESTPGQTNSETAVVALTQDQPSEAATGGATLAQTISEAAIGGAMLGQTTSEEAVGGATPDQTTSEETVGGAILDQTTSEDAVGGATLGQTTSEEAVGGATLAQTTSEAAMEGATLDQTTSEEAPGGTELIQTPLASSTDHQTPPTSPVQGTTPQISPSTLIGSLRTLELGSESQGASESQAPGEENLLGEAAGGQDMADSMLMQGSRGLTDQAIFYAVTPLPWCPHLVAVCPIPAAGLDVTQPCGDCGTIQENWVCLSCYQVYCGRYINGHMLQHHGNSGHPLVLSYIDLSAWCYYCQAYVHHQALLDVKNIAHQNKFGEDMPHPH
Chain of Histone deacetylase 1 (Homo sapiens) (Q13547 whole entry): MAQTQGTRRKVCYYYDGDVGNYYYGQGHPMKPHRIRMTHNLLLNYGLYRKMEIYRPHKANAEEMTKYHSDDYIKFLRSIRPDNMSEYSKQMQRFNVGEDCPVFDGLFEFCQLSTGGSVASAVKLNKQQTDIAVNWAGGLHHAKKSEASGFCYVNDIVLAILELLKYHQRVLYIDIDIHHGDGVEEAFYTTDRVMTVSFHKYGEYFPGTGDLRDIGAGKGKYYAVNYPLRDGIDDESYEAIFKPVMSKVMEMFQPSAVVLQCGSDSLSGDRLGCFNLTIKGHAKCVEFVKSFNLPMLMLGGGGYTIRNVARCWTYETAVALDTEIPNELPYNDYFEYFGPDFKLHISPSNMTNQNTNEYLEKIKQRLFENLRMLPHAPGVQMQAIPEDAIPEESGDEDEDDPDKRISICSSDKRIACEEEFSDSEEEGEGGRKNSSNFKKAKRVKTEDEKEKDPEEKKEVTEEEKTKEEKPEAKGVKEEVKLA

For the compound `CC(C)(C)c1ccc(CN(C(=O)CN(Cc2c(F)c(F)c(F)c(F)c2F)S(=O)(=O)c2ccc(F)cc2)c2ccc(C(=O)NO)cc2)cc1`, the inhibition result in data set [1] is “inactive”. In addition, the concentration at 120 h in data set [2] is 470 nM. The IC50 in the data set on Pa03C [3] was 1220 nM; with Panc1005 [6], 3.9 µM; at Histone deacetylase 8 it was more than 1000 nM; with Pa03C [10] it was 1330 nM; in the data set on Panc1005 [16] it was 600 nM. Moreover, the Activity entry in data set [4] and in [11] was “Non-Toxic” each time. Moreover, the inhibition worked out at 94% in data set [5], 15% in [12], 72% in [13] and 98% in [17]. Also, the concentration at 1 h in data set [7] amounted to 5400 ng/mL. The concentration at 24 h in data set [8] worked out at 265 ng/mL. For the same compound, the concentration at 0.5 h in [9] came to 7450 ng/mL. In data set [14], the logD amounted to 4.15. The concentration at 2 h in [15] came out at 5390 ng/mL.
